The values that follow come from ChEMBL document CHEMBL1143742, “An antifungal agent inhibits an aminoacyl-tRNA synthetase by trapping tRNA in the editing site” (Science, 2007).

Converted amounts (≈) assume the structure as drawn. The source made the active and inactive calls. No cut-off for these calls is given here. Bounds are passed on as bounds.

In assay [1] the target is T1, Leucine--tRNA ligase, cytoplasmic (Saccharomyces cerevisiae S288c, UniProt P26637).
T1 sequence (P26637 whole entry): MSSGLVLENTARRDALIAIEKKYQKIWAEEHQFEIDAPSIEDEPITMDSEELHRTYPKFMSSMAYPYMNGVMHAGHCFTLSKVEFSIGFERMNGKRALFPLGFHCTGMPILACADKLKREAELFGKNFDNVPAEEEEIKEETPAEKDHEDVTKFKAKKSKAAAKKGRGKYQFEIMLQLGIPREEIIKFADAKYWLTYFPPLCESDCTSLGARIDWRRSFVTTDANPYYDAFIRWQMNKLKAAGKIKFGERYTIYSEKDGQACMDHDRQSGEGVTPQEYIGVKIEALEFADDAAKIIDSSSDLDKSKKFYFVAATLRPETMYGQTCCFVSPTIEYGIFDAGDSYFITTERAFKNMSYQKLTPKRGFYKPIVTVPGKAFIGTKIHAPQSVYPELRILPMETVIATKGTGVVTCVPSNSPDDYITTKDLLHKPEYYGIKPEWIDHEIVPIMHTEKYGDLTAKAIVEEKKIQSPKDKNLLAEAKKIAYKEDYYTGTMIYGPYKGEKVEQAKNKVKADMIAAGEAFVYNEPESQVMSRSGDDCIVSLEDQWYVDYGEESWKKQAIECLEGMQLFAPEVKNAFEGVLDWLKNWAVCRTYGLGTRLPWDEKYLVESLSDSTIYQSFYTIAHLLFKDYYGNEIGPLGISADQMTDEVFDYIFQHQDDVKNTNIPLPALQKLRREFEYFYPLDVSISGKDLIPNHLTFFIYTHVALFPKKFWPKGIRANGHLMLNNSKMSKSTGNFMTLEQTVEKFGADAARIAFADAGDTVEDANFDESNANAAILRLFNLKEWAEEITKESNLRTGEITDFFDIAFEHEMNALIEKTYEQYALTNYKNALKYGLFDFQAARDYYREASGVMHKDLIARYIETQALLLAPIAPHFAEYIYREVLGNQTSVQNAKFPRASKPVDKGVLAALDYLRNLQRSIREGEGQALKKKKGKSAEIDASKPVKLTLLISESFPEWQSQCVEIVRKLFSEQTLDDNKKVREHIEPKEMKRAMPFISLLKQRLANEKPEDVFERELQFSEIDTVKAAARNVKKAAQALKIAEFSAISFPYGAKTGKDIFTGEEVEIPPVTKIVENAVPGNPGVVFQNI
The experiment in a line: Inhibition of Saccharomyces cerevisiae cytoplasmic leucyl-tRNA synthetase assessed as tRNA amino-acylation. The method in brief:
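Recombinant N-terminal His6-tagged yeast Cdc60p (2 nM) in 50 mM HEPES-KOH pH 8.0, 30 mM MgCl2, 30 mM KCl, 0.02% BSA, 1 mM DTT, 20 µM [14C]leucine, 0.2 mg/mL brewer's yeast tRNA at 30°C. Enzyme preincubated 20 min with compound, tRNA and leucine; started with 4 mM ATP. Timed aliquots TCA-precipitated on nitrocellulose filters and counted by scintillation; triplicates.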

For assay [2], the system named is Saccharomyces cerevisiae. The experiment in a line: Antimicrobial activity against Saccharomyces cerevisiae in synthetic defined media without leucine. The assay is classed as functional.
Assay [3] concerns Saccharomyces cerevisiae. The experiment in a line: Antimicrobial activity against AN2690-resistant Saccharomyces cerevisiae ANA326 with CDC60 L315V mutation. The assay is classed as functional.
The next assay has as its system Cryptococcus neoformans. The experiment in a line: Antifungal activity against Cryptococcus neoformans F285. The assay is classed as functional.
The next assay has as its system Trichophyton rubrum. Put plainly: Antifungal activity against Trichophyton rubrum ATCC 18759. The assay is classed as functional.
A further assay deals with Candida tropicalis. The experiment in a line: Antifungal activity against Candida tropicalis ATCC 13803. It counts as functional.
Assay [4] has as its system Saccharomyces cerevisiae. The experiment in a line: Antimicrobial activity against AN2690-resistant Saccharomyces cerevisiae ANA321 with CDC60 R316I mutation. The assay is classed as functional.
The subject of the next assay is Fusarium solani. The experiment in a line: Antifungal activity against Fusarium solani ATCC 36031. The assay is classed as functional.
The test system of a further assay is Trichophyton benhamiae. Put plainly: Antifungal activity against Trichophyton mentagrophytes ATCC 28185. The assay is classed as functional, Arthroderma benhamiae.
The subject of assay [5] is Saccharomyces cerevisiae. The experiment in a line: Antimicrobial activity against AN2690-resistant Saccharomyces cerevisiae ANA358 with CDC60 S416L mutation. It counts as functional.
Assay [6] has as its target T1, Leucine--tRNA ligase, cytoplasmic. The experiment in a line: Inhibition of Saccharomyces cerevisiae cytoplasmic leucyl-tRNA synthetase after 20 mins. The essentials: (§1)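 His6-tagged yeast Cdc60p (LeuRS) expressed in E. coli Rosetta 2(DE3), used at 2 nM. Buffer 50 mM HEPES-KOH pH 8.0, 30 mM MgCl2, 30 mM KCl, 20 µM [14C]leucine, 0.2 mg/mL brewer's yeast tRNA, 0.02% BSA, 1 mM DTT, 30 °C. TCA-precipitated Leu-tRNA counted. Ki from Lineweaver-Burk y-intercepts replotted against inhibitor.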

The test system of another assay is Malassezia pachydermatis. Put plainly: Antifungal activity against Malassezia pachydermatis ATCC 96746. It counts as functional.
In the next assay the test system is Nakaseomyces glabratus. Put plainly: Antifungal activity against Candida glabrata ATCC 90030. It counts as functional.
Assay [7] concerns the target T1, Leucine--tRNA ligase, cytoplasmic. Put plainly: Inhibition of Saccharomyces cerevisiae cytoplasmic leucyl-tRNA synthetase after 2 mins. The method in brief: as §1
The subject of assay [8] is Cladosporium cladosporioides. Put plainly: Antifungal activity against Cladosporium cladosporioides ATCC 16022. The assay is classed as functional.
The next assay has as its system Epidermophyton floccosum. Put plainly: Antifungal activity against Epidermophyton floccosum ATCC 525066. It counts as functional.
The test system of another assay is Aspergillus fumigatus. The experiment in a line: Antifungal activity against Aspergillus fumigatus ATCC 13073. The assay is classed as functional.
Assay [9] has as its system Saccharomyces cerevisiae. Put plainly: Antimicrobial activity against AN2690-resistant Saccharomyces cerevisiae ANA327 with CDC60 T314M mutation. The assay is classed as functional.
Assay [10] in a line: Antifungal activity against Rhizopus microsporus ATCC 66276. It counts as functional.
A further assay relates to Candida albicans. Put plainly: Antifungal activity against Candida albicans ATCC 90028. It counts as functional.
The test system of another assay is Penicillium chrysogenum. Put plainly: Antifungal activity against Penicillium chrysogenum ATCC 10108. It counts as functional.
The test system of another assay is Pichia kudriavzevii. Put plainly: Antifungal activity against Candida krusei ATCC 44507. It counts as functional.
Assay [11] has as its system Saccharomyces cerevisiae. The experiment in a line: Antimicrobial activity against AN2690-resistant Saccharomyces cerevisiae ANA324 with CDC60 C326R mutation. The assay is classed as functional.
The target of assay [12] is T1, Leucine--tRNA ligase, cytoplasmic. Put plainly: Binding affinity to Saccharomyces cerevisiae cytoplasmic leucyl-tRNA synthetase in presence of AMP. The method in brief: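 Equilibrium dialysis across a 5 kDa membrane in 50 mM HEPES-KOH pH 8.0, 30 mM MgCl2, 30 mM KCl. Both sides counted in triplicate by scintillation, bound = side B minus side A. Kd from Scatchard plot.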

Another assay relates to Alternaria alternata. Put plainly: Antifungal activity against Alternaria alternata ATCC 6663. The assay is classed as functional.
The subject of assay [13] is Saccharomyces cerevisiae. Put plainly: Antimicrobial activity against Saccharomyces cerevisiae ATCC 201388. The assay is classed as functional.
A further assay concerns Microsporum audouinii. The experiment in a line: Antifungal activity against Microsporum audouinii ATCC 42558. The assay is classed as functional.
Assay [14] concerns Saccharomyces cerevisiae. The experiment in a line: Antimicrobial activity against AN2690-resistant Saccharomyces cerevisiae ANA322 with CDC60 C326F mutation. It counts as functional.
Assay [15] deals with Saccharomyces cerevisiae. The experiment in a line: Inhibition of protein synthesis in Saccharomyces cerevisiae S288C after 15 mins. It counts as functional, organism-based. The method in brief:
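Mid-log S. cerevisiae S288C in SDM lacking leucine, given 0.25 µCi [14C]leucine plus compound over a range of concentrations. 15 min at 30 °C, then cold 10% TCA for 15 min at 4 °C. Precipitate filtered, washed with 5% TCA and scintillation-counted. Percent incorporation relative to untreated cells. Run twice and averaged.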

A further assay deals with Malassezia furfur. Put plainly: Antifungal activity against Malassezia furfur ATCC 44344. It counts as functional.
The test system of assay [16] is Saccharomyces cerevisiae. Put plainly: Antimicrobial activity against AN2690-resistant Saccharomyces cerevisiae ANA320 with CDC60 N415D mutation. The assay is classed as functional.
For another assay, the system named is Nannizzia gypsea. The experiment in a line: Antifungal activity against Microsporum gypseum ATCC 24103. The assay is classed as functional.
Assay [17] concerns Saccharomyces cerevisiae. Put plainly: Antimicrobial activity against AN2690-resistant Saccharomyces cerevisiae ANA360 with CDC60 T319I mutation. The assay is classed as functional.
Assay [18] concerns Saccharomyces cerevisiae. The experiment in a line: Antimicrobial activity against AN2690-resistant Saccharomyces cerevisiae ANA323 with CDC60 G405V mutation. The assay is classed as functional.

For orientation: IC50 means the concentration at which inhibition is half-maximal. Consider `OB1OCCc2cc(F)ccc21`, for which the IC50 in assay [1] came to 96 µM.
In the case of `Cc1cc(F)ccc1B(O)O`, the concentration for half-maximal inhibition (IC50) in assay [1] is over 100 µM.
On the same count and under the same terms, in the case of `O=C1OCc2cc(F)ccc21` it was over 100 µM.
On the same count and under the same terms, in the case of `OC1OCc2cc(F)ccc21` (stereo not drawn) it was over 100 µM.
For `OB(O)c1ccc(F)cc1`, the IC50 in assay [1] was over 100 µM.
Take `COCc1cc(F)ccc1B(O)O`: the concentration for half-maximal inhibition (IC50) in assay [1] was over 100 µM.
One may read the MIC as the lowest concentration that inhibits growth of the organism. Read a high MIC as a need for much substance. Turning to `C[C@@H]1[C@H](O)[C@@H](C)/C=C/C=C/C=C/C=C/C=C/C=C/C=C/[C@H](O[C@@H]2O[C@H](C)[C@@H](O)[C@H](N)[C@@H]2O)C[C@@H]2O[C@](O)(C[C@@H](O)C[C@@H](O)[C@H](O)CC[C@@H](O)C[C@@H](O)CC(=O)O[C@H]1C)C[C@H](O)[C@H]2C(=O)O` [AMPHOTERICIN B], in the assay with Saccharomyces cerevisiae [2], the minimal inhibitory concentration (MIC) was determined as 1 µg/mL (≈ 1.08 µM).
The compound `C/C=C/C/C=C/CCC(=O)[C@H]1O[C@H]1C(N)=O` [CERULENIN] yielded an MIC in the assay with Saccharomyces cerevisiae [2] of 0.5 µg/mL (≈ 2.24 µM).
In the case of `C[C@@H]1C[C@@H]([C@H](O)CC2CC(=O)NC(=O)C2)C(=O)[C@@H](C)C1` [CYCLOHEXIMIDE], the MIC against Saccharomyces cerevisiae [2] turned out to be 0.5 µg/mL (≈ 1.78 µM).
As a reminder, the Ki is a dissociation constant, usually derived from enzyme kinetics or from competition with a known ligand. A word on the Kd: it is the equilibrium constant for the complex coming apart. In the case of `OB1OCc2cc(F)ccc21` [TAVABOROLE], the MIC is 16 µg/mL (≈ 105 µM) against Saccharomyces cerevisiae [3]; 0.06 µg/mL (≈ 0.395 µM) in the assay on Saccharomyces cerevisiae [2]; 0.25 µg/mL (≈ 1.65 µM) in the assay with Cryptococcus neoformans; 2 µg/mL (≈ 13.2 µM) in the assay on Trichophyton rubrum; 0.25 µg/mL (≈ 1.65 µM) in the assay with Candida tropicalis; 16 µg/mL (≈ 105 µM) against Saccharomyces cerevisiae [4]. Also, the MIC against Fusarium solani was 2 µg/mL (≈ 13.2 µM); in the assay with Trichophyton benhamiae it was 2 µg/mL (≈ 13.2 µM); against Saccharomyces cerevisiae [5] it was 32 µg/mL (≈ 211 µM); against Malassezia pachydermatis, 1 µg/mL (≈ 6.58 µM); in the assay with Nakaseomyces glabratus, at most 0.125 µg/mL; in assay [8], 0.5 µg/mL (≈ 3.29 µM). Besides, the minimal inhibitory concentration (MIC) in the assay on Epidermophyton floccosum stood at 1 µg/mL (≈ 6.58 µM); in the assay with Aspergillus fumigatus, 0.25 µg/mL (≈ 1.65 µM); against Saccharomyces cerevisiae [9] it was 32 µg/mL (≈ 211 µM); in [10] it was 2 µg/mL (≈ 13.2 µM); in the assay with Candida albicans, 0.5 µg/mL (≈ 3.29 µM); with Penicillium chrysogenum it was 2 µg/mL (≈ 13.2 µM). Also, the minimum inhibitory concentration (MIC) in the assay on Pichia kudriavzevii is 1 µg/mL (≈ 6.58 µM); against Saccharomyces cerevisiae [11], 16 µg/mL (≈ 105 µM); in the assay on Alternaria alternata it was 0.5 µg/mL (≈ 3.29 µM); against Saccharomyces cerevisiae [13] it was 0.125 µg/mL (≈ 0.823 µM); against Microsporum audouinii, 2 µg/mL (≈ 13.2 µM); in the assay on Saccharomyces cerevisiae [14], 16 µg/mL (≈ 105 µM). Further, the MIC in the assay on Malassezia furfur was 1 µg/mL (≈ 6.58 µM); in the assay with Saccharomyces cerevisiae [16] it was 4 µg/mL (≈ 26.3 µM); in the assay with Nannizzia gypsea, 2 µg/mL (≈ 13.2 µM); against Saccharomyces cerevisiae [17], 32 µg/mL (≈ 211 µM); against Saccharomyces cerevisiae [18], 16 µg/mL (≈ 105 µM). Also, the inhibition constant (Ki) amounted to 1.85 µM in assay [6] and 31.4 µM in assay [7]. For the same compound, the concentration for half-maximal inhibition (IC50) in [1] amounted to 2.1 µM. In assay [12], the Kd is 20.8 µM. The outcome in the assay with Saccharomyces cerevisiae [15] was Active.
